ChEMBL document CHEMBL4373711, “Development of 3,5-Dinitrophenyl-Containing 1,2,4-Triazoles and Their Trifluoromethyl Analogues as Highly Efficient Antitubercular Agents Inhibiting Decaprenylphosphoryl-β-d-ribofuranose 2'-Oxidase” (J Med Chem, 2019)
≈ marks a conversion by molar mass, not a printed value. Calls of active or inactive are those of the source. The rule behind the calls is not given here.

Tests used:
Klebsiella pneumoniae = test: Antibacterial activity against Klebsiella pneumoniae at highest concentration measured after 24 to 48 hrs by alamar blue dye based broth microdilution assay; type: functional, organism-based
Escherichia coli = test: Antibacterial activity against Escherichia coli ATCC 25922 CCM 3954 at highest concentration measured after 24 to 48 hrs by alamar blue dye based broth microdilution assay; type: functional, organism-based
[1] = Cytotoxicity against human HepG2 cells assessed as cell viability at 30 uM after 48 hrs by CellTiter 96 aqueous one solution assay relative to control; type: cell-based; settings: read-out: Activity
Summary of the method: (§1)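 HepG2 (DMEM, 10% FBS, 1 mM pyruvate) or A431 (DMEM, 10% FBS) seeded 10,000 cells/well, 24 h at 37 °C, 5% CO2, then 30 µM compound for 48 h. MTS reagent 60 min, absorbance 490 nm, background subtracted; 0.1% DMSO vehicle = 100%, 10% SDS = 0% viability.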

Pichia kudriavzevii = test: Antifungal activity against Candida krusei ATCC 6258 CCM8271 at highest concentration measured after 24 to 48 hrs by alamar blue dye based broth microdilution assay; type: functional, organism-based
Enterococcus faecalis = test: Antibacterial activity against Enterococcus faecalis ATCC 29212 CCM 4224 at highest concentration measured after 24 to 48 hrs by alamar blue dye based broth microdilution assay; type: functional, organism-based
Candida parapsilosis = test: Antifungal activity against Candida parapsilosis ATCC 22019 CCM 8260 at highest concentration measured after 24 to 48 hrs by alamar blue dye based broth microdilution assay; type: functional, organism-based
Serratia marcescens = test: Antibacterial activity against Serratia marcescens at highest concentration measured after 24 to 48 hrs by alamar blue dye based broth microdilution assay; type: functional, organism-based
Staphylococcus aureus [2] = test: Antibacterial activity against Staphylococcus aureus subsp. aureus ATCC 29213 CCM 4223 at highest concentration measured after 24 to 48 hrs by alamar blue dye based broth microdilution assay; type: functional, organism-based
Mycobacterium kansasii [3] = test: Antimycobacterial activity against Mycobacterium kansasii 6509/96 after 21 days; type: functional; settings: 6509/96, 504 h
Summary of the method: (§2)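 Microdilution in Šula's semisynthetic medium; compounds in DMSO at 32–0.03 µM. Inoculum from 1.0 McFarland suspension diluted 10-4. […] Isoniazid and rifampicin as reference drugs.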

Mycobacterium kansasii [4] = test: Antimycobacterial activity against Mycobacterium kansasii CNCTC My 235/80 after 14 days; type: functional; settings: CNCTC My 235/80, 336 h; summary of the method: as §2
Mycobacterium kansasii [5] = test: Antimycobacterial activity against Mycobacterium kansasii 6509/96 after 14 days; type: functional; settings: 6509/96, 336 h; summary of the method: as §2
Staphylococcus aureus [6] = test: Antibacterial activity against methicillin-resistant Staphylococcus aureus subsp. aureus ATCC 43300 CCM 4750 at highest concentration measured after 24 to 48 hrs by alamar blue dye based broth microdilution assay; type: functional, organism-based
[7] = test system: Mycobacterium tuberculosis; test: Antimycobacterial activity against XDR Mycobacterium tuberculosis Praha 131 after 21 days; type: functional; settings: Praha 131, 504 h
Summary of the method: (§3)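 M. tuberculosis strains (H37Rv and clinical MDR/XDR isolates) tested by microdilution in Šula's semisynthetic medium. Compounds were dissolved in DMSO and tested at 32 to 0.03 µM in twofold steps. Inoculum was a 1.0 McFarland suspension diluted 10-3. Plates were incubated at 37 °C and read at 14 and 21 days.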

[8] = test system: Mycobacterium tuberculosis; test: Antimycobacterial activity against Mycobacterium tuberculosis H37Rv CNCTC My 331/88 after 21 days; type: functional; settings: H37Rv CNCTC My 331/88, 504 h; summary of the method: as §3
Candida tropicalis = test: Antifungal activity against Candida tropicalis ATCC 750 CCM 8264 at highest concentration measured after 24 to 48 hrs by alamar blue dye based broth microdilution assay; type: functional, organism-based
[9] = test system: Mycobacterium tuberculosis; test: Antimycobacterial activity against Mycobacterium tuberculosis H37Rv CNCTC My 331/88 after 14 days; type: functional; settings: H37Rv CNCTC My 331/88, 336 h; summary of the method: as §3
[10] = test system: Staphylococcus epidermidis; test: Antibacterial activity against Staphylococcus epidermidis at highest concentration measured after 24 to 48 hrs by alamar blue dye based broth microdilution assay; type: functional, organism-based
[11] = Cytotoxicity against human A431 cells assessed as cell viability at 30 uM after 48 hrs by CellTiter 96 aqueous one solution assay relative to control; type: cell-based, A-431; settings: read-out: Activity; summary of the method: as §1
A-431 = test: Cytotoxicity against human A431 cells assessed as reduction in cell viability after 48 hrs by CellTiter 96 aqueous one solution assay; type: cell-based; settings: A-431, 48 h
Mycobacterium kansasii [12] = test: Antimycobacterial activity against Mycobacterium kansasii CNCTC My 235/80 after 21 days; type: functional; settings: CNCTC My 235/80, 504 h; summary of the method: as §2
[13] = test system: Mycobacterium tuberculosis; test: Antimycobacterial activity against XDR Mycobacterium tuberculosis Praha 131 after 14 days; type: functional; settings: Praha 131, 336 h; summary of the method: as §3
Mycobacterium kansasii [14] = test: Antimycobacterial activity against Mycobacterium kansasii CNCTC My 235/80 after 7 days; type: functional; settings: CNCTC My 235/80, 168 h; summary of the method: as §2
Mycobacterium kansasii [15] = test: Antimycobacterial activity against Mycobacterium kansasii 6509/96 after 7 days; type: functional; settings: 6509/96, 168 h; summary of the method: as §2
HepG2 = test: Cytotoxicity against human HepG2 cells assessed as reduction in cell viability after 48 hrs by CellTiter 96 aqueous one solution assay; type: cell-based; settings: HepG2, 48 h
Aspergillus fumigatus = test: Antifungal activity against Aspergillus fumigatus ATCC 204305 at highest concentration measured after 24 to 48 hrs by alamar blue dye based broth microdilution assay; type: functional, organism-based
[16] = test system: Trichophyton interdigitale; test: Antifungal activity against Trichophyton interdigitale ATCC 9533 CCM 8377 at highest concentration measured after 72 to 120 hrs by alamar blue dye based broth microdilution assay; type: functional
Mycobacterium avium [17] = test: Antimycobacterial activity against Mycobacterium avium CNCTC My 330/88 after 14 days; type: functional; settings: CNCTC My 330/88, 336 h
Summary of the method: (§4)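 M. avium was tested by microdilution in Šula's semisynthetic medium, with compounds dissolved in DMSO and serially diluted from 1000 down to 1. Inoculum was a 1.0 McFarland suspension diluted 10-5. Plates were incubated at 37 °C and read at 14 and 21 days. […] Isoniazid and rifampicin served as standards.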

Mycobacterium avium [18] = test: Antimycobacterial activity against Mycobacterium avium CNCTC My 330/88 after 21 days; type: functional; settings: CNCTC My 330/88, 504 h; summary of the method: as §4
Aspergillus flavus = test: Antifungal activity against Aspergillus flavus CCM 8363 at highest concentration measured after 24 to 48 hrs by alamar blue dye based broth microdilution assay; type: functional, organism-based
Candida albicans = test: Antifungal activity against Candida albicans ATCC 24433 CCM 8320 at highest concentration measured after 24 to 48 hrs by alamar blue dye based broth microdilution assay; type: functional, organism-based
Pseudomonas aeruginosa = test: Antibacterial activity against Pseudomonas aeruginosa ATCC 27853 CCM 3955 at highest concentration measured after 24 to 48 hrs by alamar blue dye based broth microdilution assay; type: functional, organism-based
Lichtheimia corymbifera = test: Antifungal activity against Lichtheimia corymbifera CCM 8077 at highest concentration measured after 24 to 48 hrs by alamar blue dye based broth microdilution assay; type: functional, organism-based
[19] = Genotoxicity in Salmonella typhimurium TA100 at 30 uM in presence of rat liver S9 fraction by Ames test; type: toxicity, subcellular; settings: salmonella enterica subsp. enterica serovar typhimurium, s9, 30 µM
Summary of the method: (§5)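 Microplate fluctuation Ames reverse-mutation test following kit instructions; TA98 detects frameshift and TA100 base-exchange mutations. Compound at 30 µM final with Aroclor-1254-induced rat liver S9 plus cofactors.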

[20] = Genotoxicity in Salmonella typhimurium TA98 at 30 uM in presence of rat liver S9 fraction by Ames test; type: toxicity, subcellular; settings: salmonella enterica subsp. enterica serovar typhimurium, s9, 30 µM; summary of the method: as §5

Structure (SMILES) | Activity (Klebsiella pneumoniae) | Activity (Escherichia coli) | viability at 48 h, 30 µM [1] [%] | Activity (Pichia kudriavzevii) | Activity (Enterococcus faecalis) | MIC99 (Mycobacterium kansasii [3]) [µM] | MIC99 (Mycobacterium kansasii [4]) [µM] | MIC99 (Mycobacterium kansasii [5]) [µM] | MIC99 [7] [µM] | MIC99 [8] [µM] | MIC99 [9] [µM] | viability at 48 h, 30 µM [11] [%] | IC50 (A-431) [µM] | MIC99 (Mycobacterium kansasii [12]) [µM] | MIC99 [13] [µM] | MIC99 (Mycobacterium kansasii [14]) [µM] | MIC99 (Mycobacterium kansasii [15]) [µM] | IC50 (HepG2) [µM] | MIC99 (Mycobacterium avium [17]) [µM] | MIC99 (Mycobacterium avium [18]) [µM] | also measured
Cn1c(SCc2ccccc2)nnc1-c1cc([N+](=O)[O-])cc([N+](=O)[O-])c1 | inactive | inactive | 161 | inactive | inactive | 0.25 (≈ 0.0928 µg/mL) | 0.25 (≈ 0.0928 µg/mL) | 0.125 (≈ 0.0464 µg/mL) | 0.03 (≈ 0.0111 µg/mL) | 0.03 (≈ 0.0111 µg/mL) | 0.03 (≈ 0.0111 µg/mL) | 108 | > 30 | 0.25 (≈ 0.0928 µg/mL) | 0.03 (≈ 0.0111 µg/mL) | 0.25 (≈ 0.0928 µg/mL) | 0.06 (≈ 0.0223 µg/mL) | > 30 | 16 (≈ 5.94 µg/mL) | 16 (≈ 5.94 µg/mL) | Activity (Candida parapsilosis): inactive; Activity (Serratia marcescens): inactive; Activity (Staphylococcus aureus [2]): inactive; Activity (Staphylococcus aureus [6]): inactive; Activity (Candida tropicalis): inactive; Activity [10]: inactive; Activity (Aspergillus fumigatus): inactive; Activity [16]: inactive; Activity (Aspergillus flavus): inactive; Activity (Candida albicans): inactive; Activity (Pseudomonas aeruginosa): inactive; Activity (Lichtheimia corymbifera): inactive
Cn1c(SCc2ccc(Cl)c(Cl)c2)nnc1-c1cc([N+](=O)[O-])cc([N+](=O)[O-])c1 | inactive | inactive | 110 | inactive | inactive | 0.125 (≈ 0.055 µg/mL) | 0.25 (≈ 0.11 µg/mL) | 0.125 (≈ 0.055 µg/mL) | 0.06 (≈ 0.0264 µg/mL) | 0.06 (≈ 0.0264 µg/mL) | 0.06 (≈ 0.0264 µg/mL) | 92 | > 30 | 0.5 (≈ 0.22 µg/mL) | 0.06 (≈ 0.0264 µg/mL) | 0.125 (≈ 0.055 µg/mL) | 0.06 (≈ 0.0264 µg/mL) | > 30 | > 500 | > 500 | Activity (Candida parapsilosis): inactive; Activity (Serratia marcescens): inactive; Activity (Staphylococcus aureus [2]): inactive; Activity (Staphylococcus aureus [6]): inactive; Activity (Candida tropicalis): inactive; Activity [10]: inactive; Activity (Aspergillus fumigatus): inactive; Activity [16]: inactive; Activity (Aspergillus flavus): inactive; Activity (Candida albicans): inactive; Activity (Pseudomonas aeruginosa): inactive; Activity (Lichtheimia corymbifera): inactive
O=[N+]([O-])c1cc(-c2nnc(SCc3ccc(Cl)c(Cl)c3)n2Cc2ccccc2)cc(C(F)(F)F)c1 | – | – | 104 | – | – | 8 (≈ 4.31 µg/mL) | 4 (≈ 2.16 µg/mL) | 4 (≈ 2.16 µg/mL) | 2 (≈ 1.08 µg/mL) | 2 (≈ 1.08 µg/mL) | 2 (≈ 1.08 µg/mL) | 80 | > 30 | 4 (≈ 2.16 µg/mL) | 2 (≈ 1.08 µg/mL) | 4 (≈ 2.16 µg/mL) | 4 (≈ 2.16 µg/mL) | > 30 | 250 (≈ 135 µg/mL) | 250 (≈ 135 µg/mL) | Activity [19]: Non-Toxic; Activity [20]: Non-Toxic
